The array DNA melting data of Ke et al. (doi:10.1101/2024.01.08.574731)

Experiments:
[1] = folding enthalpy; higher = less favourable; fluorescence melt of hairpins on a sequencing array, two-state fit; conditions: sodium 0.088 M
In short: (§1)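 With Cy3 and quencher oligos annealed, library hairpins on a sequenced MiSeq flow cell were imaged for Cy3 fluorescence in 50 mM Na-HEPES pH 8.0, 25 mM NaCl, in 2.5 °C steps up to 60 °C. Melting temperature and folding enthalpy were derived from bootstrapped two-state fits of signals normalised to pre-quench Cy3 and to control constructs. Four replicates were combined by inverse variance, with fitted temperatures raised by 9.35 °C to match UV melts.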

[2] = melting temperature; fluorescence melt of hairpins on a sequencing array, two-state fit, raised by 9.35 °C to match UV melts; conditions: sodium 0.088 M
In short: as §1

| Sequence | folding enthalpy [1] | Tm [2] |
| --- | --- | --- |
| CGAGCGGAAACGCGCTCG ((((((....)))..))) | -26.4 kcal/mol | 68.5 °C |
| CGAGCGGAAACGCTCTCG ((((((....)))..))) | -8.45 kcal/mol | 40.5 °C |
| CGAGGTCGGAAACGATCG (((..(((....)))))) | -21 kcal/mol | 41.2 °C |
| CGAGTCGGAAACGATCG (((.(((....)))))) | -27.4 kcal/mol | 40.8 °C |
| CGATAACGGAAACGTTCG (((..(((....)))))) | -16.1 kcal/mol | 35.6 °C |
| CGATCGGAAACGAAATCG ((((((....)))..))) | -22.2 kcal/mol | 33.9 °C |
| CGATCGGAAACGAATCG ((((((....))).))) | -34.7 kcal/mol | 46 °C |
| CGATCGGAAACGAGATCG ((((((....)))..))) | -28.4 kcal/mol | 42.5 °C |
| CGATCGGAAACGATATCG ((((((....)))..))) | -18.4 kcal/mol | 35.5 °C |
| CGATCGGAAACGATTCG ((((((....))).))) | -24.9 kcal/mol | 43.7 °C |
| CGATCGGAAACGATTTCG ((((((....)))..))) | -20.4 kcal/mol | 30.2 °C |
| CGATGCGGAAACGCGTCG (((.(((....))).))) | -47.4 kcal/mol | 62.1 °C |
| CGATGGAAACATCG (((((....))))) | -23.9 kcal/mol | 52.6 °C |
| CGATTCCGGAAACGGTCG (((..(((....)))))) | -27.7 kcal/mol | 36.2 °C |
| CGATTCGGAAACGACTCG (((.(((....))).))) | -37.8 kcal/mol | 42.6 °C |
| CGATTGCGGAAACGCTCG (((..(((....)))))) | -15.9 kcal/mol | 33.5 °C |
| CGATTTCGGAAACGATCG (((..(((....)))))) | -9.46 kcal/mol | 29.6 °C |
| CGCACCCGGAAACGGGCG (((..(((....)))))) | -12 kcal/mol | 46.1 °C |
| CGCACCGGAAACGGGCG (((.(((....)))))) | -25.2 kcal/mol | 55.7 °C |
| CGCACGGAAACGTCAGCG ((((((....)))..))) | -26.4 kcal/mol | 42.7 °C |
| CGCACGGAAACGTCTGCG ((((((....)))..))) | -23.8 kcal/mol | 42.6 °C |
| CGCACGGAAACGTGAGCG ((((((....)))..))) | -14.8 kcal/mol | 50.5 °C |
| CGCACGGAAACGTGGGCG ((((((....)))..))) | -12.8 kcal/mol | 56.3 °C |

| Sequence | folding enthalpy [1] | Tm [2] |
| --- | --- | --- |
| CGCACGGAAACGTTCGCG ((((((....)))..))) | -22.7 kcal/mol | 41.1 °C |
| CGCACGGAAACGTTTGCG ((((((....)))..))) | -29.5 kcal/mol | 44.1 °C |
| CGCAGACGGAAACGTGCG (((..(((....)))))) | -22.6 kcal/mol | 49.3 °C |
| CGCATCCGGAAACGGGCG (((..(((....)))))) | -26.7 kcal/mol | 46.9 °C |
| CGCATCGGAAACGAGGCG (((.(((....))).))) | -44.1 kcal/mol | 61.4 °C |
| CGCATTCGGAAACGAGCG (((..(((....)))))) | -25.9 kcal/mol | 36.9 °C |
| CGCCCGGAAACGGAAGCG ((((((....)))..))) | -30.8 kcal/mol | 49.3 °C |
| CGCCCGGAAACGGGTGCG ((((((....)))..))) | -10.7 kcal/mol | 57.5 °C |
| CGCCCGGAAACGGTAGCG ((((((....)))..))) | -30.4 kcal/mol | 50.9 °C |
| CGCCCGGAAACGGTCGCG ((((((....)))..))) | -21.2 kcal/mol | 50.1 °C |
| CGCCCTCGGAAACGAGCG (((..(((....)))))) | -12.2 kcal/mol | 34.5 °C |
| CGCCGCGGAAACGCGCG (((.(((....)))))) | -16.6 kcal/mol | 66.6 °C |
| CGCCGTCGGAAACGAGCG (((..(((....)))))) | -28.4 kcal/mol | 50.3 °C |
| CGCGCGGAAACGCATGCG ((((((....)))..))) | -32.8 kcal/mol | 52.9 °C |
| CGCGCGGAAACGCCAGCG ((((((....)))..))) | -23 kcal/mol | 53.9 °C |
| CGCGCGGAAACGCCCGCG ((((((....)))..))) | -29.7 kcal/mol | 54.7 °C |
| CGCGCGGAAACGCTCGCG ((((((....)))..))) | -23.4 kcal/mol | 52.5 °C |
| CGCGCGGAAACGCTGGCG ((((((....)))..))) | -29.6 kcal/mol | 53.7 °C |
| CGCGGAACGATCCGCG ((((((....)))))) | -31.8 kcal/mol | 67.6 °C |
| CGCGGAACGTCCGCG ((((((...)))))) | -39.5 kcal/mol | 60.5 °C |
| CGCGGAAGCCTCCGCG ((((((....)))))) | -31.3 kcal/mol | 68.6 °C |
| CGCGGAAGGTCCGCG ((((((...)))))) | -27.1 kcal/mol | 69.2 °C |
| CGCGGAATTCTCCGCG ((((((....)))))) | -32 kcal/mol | 69.3 °C |

| Sequence | folding enthalpy [1] | Tm [2] |
| --- | --- | --- |
| CGCGGACAAATCCGCG ((((((....)))))) | -40.8 kcal/mol | 60.9 °C |
| CGCGGACAGCTCCGCG ((((((....)))))) | -30.1 kcal/mol | 68.2 °C |
| CGCGGACAGTTCCGCG ((((((....)))))) | -40.7 kcal/mol | 66.6 °C |
| CGCGGACCACTCCGCG ((((((....)))))) | -32.7 kcal/mol | 64 °C |
| CGCGGACCATTCCGCG ((((((....)))))) | -37.3 kcal/mol | 65.3 °C |
| CGCGGACCGATCCGCG ((((((....)))))) | -36.5 kcal/mol | 68.5 °C |
| CGCGGACGACTCCGCG ((((((....)))))) | -40.8 kcal/mol | 63.5 °C |
| CGCGGACGCCTCCGCG ((((((....)))))) | -32 kcal/mol | 68.8 °C |
| CGCGGACTTCTCCGCG ((((((....)))))) | -35.6 kcal/mol | 65.9 °C |
| CGCGGAGCGATCCGCG ((((((....)))))) | -23.5 kcal/mol | 62.2 °C |
| CGCGTGCGGAAACGCGCG (((..(((....)))))) | -12.4 kcal/mol | 66.1 °C |
| CGCTACGGAAACGTGCG (((.(((....)))))) | -33.2 kcal/mol | 53.3 °C |
| CGCTACGGAAACGTGGCG (((.(((....))).))) | -40.1 kcal/mol | 59.5 °C |
| CGCTACGGAAACGTTGCG (((.(((....))).))) | -38.7 kcal/mol | 56.3 °C |
| CGCTAGAAATAGCG (((((....))))) | -24.9 kcal/mol | 51.8 °C |
| CGCTCGGAAACGAAAGCG ((((((....)))..))) | -27.8 kcal/mol | 47.2 °C |
| CGCTCGGAAACGAAGGCG ((((((....)))..))) | -29.6 kcal/mol | 44.7 °C |
| CGCTCGGAAACGACCGCG ((((((....)))..))) | -21.6 kcal/mol | 38.6 °C |
| CGCTCGGAAACGACGGCG ((((((....)))..))) | -22.7 kcal/mol | 46.6 °C |
| CGCTCGGAAACGAGGGCG ((((((....)))..))) | -12.4 kcal/mol | 51.7 °C |
| CGCTCGGAAACGATCGCG ((((((....)))..))) | -24.2 kcal/mol | 40.2 °C |
| CGCTCTCGGAAACGAGCG (((..(((....)))))) | -17.5 kcal/mol | 46 °C |
| CGCTGCGGAAACGCGCG (((.(((....)))))) | -27.1 kcal/mol | 60.8 °C |

| Sequence | folding enthalpy [1] | Tm [2] |
| --- | --- | --- |
| CGCTGCGGAAACGCTGCG (((.(((....))).))) | -30.7 kcal/mol | 69.2 °C |
| CGCTTGAAAAAGCG (((((....))))) | -23.3 kcal/mol | 58.2 °C |
| CGCTTGCGGAAACGCGCG (((..(((....)))))) | -10.8 kcal/mol | 51.3 °C |
| CGGAAACGGAAACGTCCG (((..(((....)))))) | -22.9 kcal/mol | 41.1 °C |
| CGGAAGAAATTCCG (((((....))))) | -25.1 kcal/mol | 46.4 °C |
| CGGACGGAAACGTCACCG ((((((....)))..))) | -11.6 kcal/mol | 34.4 °C |
| CGGACGGAAACGTGCCG ((((((....))).))) | -18.7 kcal/mol | 48.4 °C |
| CGGACGGAAACGTGGCCG ((((((....)))..))) | -25.7 kcal/mol | 44.1 °C |
| CGGAGGCGGAAACGCCCG (((..(((....)))))) | -11.7 kcal/mol | 54.7 °C |
| CGGATCGGAAACGACCG (((.(((....)))))) | -28.2 kcal/mol | 49.8 °C |
| CGGCACGGAAACGTCCG (((.(((....)))))) | -21.8 kcal/mol | 47.9 °C |
| CGGCATCGGAAACGACCG (((..(((....)))))) | -16.6 kcal/mol | 34.4 °C |
| CGGCCCCGGAAACGGCCG (((..(((....)))))) | -31.9 kcal/mol | 54.4 °C |
| CGGCCCGGAAACGGACCG (((.(((....))).))) | -37.7 kcal/mol | 57.6 °C |
| CGGCCGGAAACGGAACCG ((((((....)))..))) | -26.2 kcal/mol | 46 °C |
| CGGCCGGAAACGGACCG ((((((....))).))) | -25 kcal/mol | 54.6 °C |
| CGGCCGGAAACGGCACCG ((((((....)))..))) | -8.06 kcal/mol | 34.5 °C |
| CGGCCGGAAACGGCGCCG ((((((....)))..))) | -8.21 kcal/mol | 39.2 °C |
| CGGCCGGAAACGGTGCCG ((((((....)))..))) | -35.8 kcal/mol | 51.9 °C |
| CGGCGCGGAAACGCCCG (((.(((....)))))) | -16.7 kcal/mol | 56.5 °C |
| CGGCGTCGGAAACGACCG (((..(((....)))))) | -13.8 kcal/mol | 47.4 °C |
| CGGCTCGGAAACGATCCG (((.(((....))).))) | -44.5 kcal/mol | 49.2 °C |
| CGGGACCGGAAACGGCCG (((..(((....)))))) | -16.1 kcal/mol | 48.5 °C |
